Experiment [1] concerns DU-145. The experiment in a line: Antiproliferative activity against human DU145 cells assessed as reduction in cell growth incubated for 96 hrs by propidium iodide based 2D monolayer assay. The settings on record: DU-145, 96 h. The experiment is classed as functional. Put shortly:
(§1)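 After 24 h recovery, compound in medium or medium alone (control wells) was added at 10 half-log concentrations from 0.0032 to 100 µM, in triplicate, with at most 0.3% DMSO. After 96 h, wells were PBS-washed, stained with 7 µg/ml PI and 0.1% Triton X-100, and fluorescence read at 530/620 nm. IC50 came from a 4-parameter fit, geometric mean.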

In experiment [2] the test system is CWR22R. As to the kind of experiment: Antiproliferative activity against human 22Rv1 cells assessed as reduction in cell growth incubated for 96 hrs by propidium iodide based 2D monolayer assay. The conditions noted are these: 22Rv1, 96 h. The experiment is classed as functional. Put shortly: as §1
The subject of experiment [3] is LNCaP. The experiment in a line: Antiproliferative activity against human LNCAP cells assessed as reduction in cell growth incubated for 96 hrs by propidium iodide based 2D monolayer assay. It counts as functional. The method, boiled down: as §1
Experiment [4] deals with VCaP. The experiment in a line: Antiproliferative activity against human VCaP cells assessed as reduction in cell growth incubated for 96 hrs by propidium iodide based 2D monolayer assay. The experiment is classed as functional. Put shortly:
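VCaP cells in RPMI 1640 with 10% FCS at 37 °C, 5% CO2, seeded 4,000–20,000 cells/well and left 24 h before dosing. Compounds from DMSO stocks were diluted in half-log steps in medium, 10 concentrations 0.0032–100 μM, triplicate wells, max 0.3% DMSO. After 96 h, cells were washed, stained with 7 μg/ml propidium iodide plus 0.1% Triton X-100 for 1–2 h at room temperature, and fluorescence read at ex 530/em 620 nm.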

Experiment [5] has as its target T1, Androgen receptor (Rattus norvegicus, UniProt P15207).
T1 sequence (P15207 whole entry): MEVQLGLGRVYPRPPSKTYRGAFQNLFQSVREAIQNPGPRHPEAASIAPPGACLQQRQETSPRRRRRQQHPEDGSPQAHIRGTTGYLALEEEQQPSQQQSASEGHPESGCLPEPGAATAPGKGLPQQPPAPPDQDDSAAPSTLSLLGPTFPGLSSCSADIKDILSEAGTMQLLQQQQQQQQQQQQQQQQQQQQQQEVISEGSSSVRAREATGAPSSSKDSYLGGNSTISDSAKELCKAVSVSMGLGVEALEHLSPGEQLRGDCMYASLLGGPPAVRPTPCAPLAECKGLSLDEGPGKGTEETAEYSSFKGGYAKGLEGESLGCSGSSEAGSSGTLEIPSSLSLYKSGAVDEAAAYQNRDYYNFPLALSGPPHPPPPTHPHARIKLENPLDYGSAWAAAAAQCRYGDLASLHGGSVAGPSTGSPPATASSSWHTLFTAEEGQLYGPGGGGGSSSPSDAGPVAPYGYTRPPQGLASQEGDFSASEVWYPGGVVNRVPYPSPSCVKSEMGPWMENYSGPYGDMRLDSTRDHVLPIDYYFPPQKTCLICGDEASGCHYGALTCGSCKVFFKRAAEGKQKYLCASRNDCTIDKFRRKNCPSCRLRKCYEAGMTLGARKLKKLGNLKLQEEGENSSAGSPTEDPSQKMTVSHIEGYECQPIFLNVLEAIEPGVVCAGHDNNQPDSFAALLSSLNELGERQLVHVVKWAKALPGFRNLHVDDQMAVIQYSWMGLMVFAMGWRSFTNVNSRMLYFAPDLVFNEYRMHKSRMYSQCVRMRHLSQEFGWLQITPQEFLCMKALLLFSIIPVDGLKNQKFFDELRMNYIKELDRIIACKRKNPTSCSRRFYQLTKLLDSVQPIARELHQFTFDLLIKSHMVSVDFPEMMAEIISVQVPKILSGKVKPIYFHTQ
The experiment in a line: Antagonist activity at GAL4-DBD fused rat androgen receptor expressed in UAS-bla 293 cells assessed as reduction in R1881-induced activation incubated for 16 hrs followed by fluorescence substrate addition and measured after 2 hrs by beta lactamase reporter gene assay. The experiment is classed as cell-based. In general terms: In a reporter assay the amount or activity of a reporter protein is the signal.

As usually defined, the IC50 is the concentration at which inhibition is half-maximal.

`CC(O)(COc1ccc(C#N)cc1)C(=O)Nc1ccc(C#N)c(C(F)(F)F)c1` (racemic): the IC50 worked out at 44.6 µM in experiment [1]; 24.8 µM in experiment [2]; 20.9 µM in experiment [3]; 24.5 µM in experiment [4]; 0.036 µM in experiment [5].

Values taken from ChEMBL document CHEMBL4364301 (Eur J Med Chem, 2019).
